Publication PMC13435124 (The FASEB Journal, 2026)

How the values were obtained:
[1] = system: Aβ40 and Aβ42 peptide levels in N2a-APPswe cells; experiment: Aβ40 and Aβ42 peptide levels in N2a cell supernatants; format: cell-based, mouse; conditions: 250 μM, 24 h
Summary of the method: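 N2a-wt and N2a-APPswe cells left untreated or exposed to test compound at 250 μM for 24 h. Aβ40 and Aβ42 peptides quantified by ELISA.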

Nrf2 in N2a-APPswe cells [2] = experiment: Nrf2 cytoplasmatic and nuclear protein levels, western blot; format: cell-based, mouse; conditions: 250 μM, 6 h, vs untreated cells
Summary of the method: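 N2a-APPswe cells exposed to test compound at 250 μM for 2, 4 and 6 h. Cytoplasmic and nuclear Nrf2 assessed by western blot.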

Nrf2 in N2a-APPswe cells [3] = experiment: Nrf2 activation, Nrf2 Transcription Factor Assay Kit; format: cell-based, mouse; conditions: 250 μM
Summary of the method: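 N2a-APPswe cells exposed to test compound at 250 μM for 2, 4 and 6 h. Nrf2 activation determined with a commercial kit.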

[4] = system: HMOX1 in N2a-APPswe cells; experiment: HMOX1 protein levels, western blot; format: cell-based, mouse; conditions: 250 μM, 24 h, vs control
Summary of the method: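 N2a-APPswe cells treated 24 h with test compound at 250 μM. HMOX1 detected by western blot after milk blocking 1 h RT; anti-HMOX1 1:1000 in 5% BSA/TBS-T overnight at 4°C, then HRP secondary 1 h RT.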

[5] = system: BV-2 cells exposed to LPS; experiment: Nos2 and Il-1β mRNA in LPS-stimulated microglia, real-time RT-PCR; format: cell-based, mouse; conditions: BV-2, 250 μM, LPS 50 ng/mL, 18 h
Summary of the method: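 BV-2 cells given test compound at 250 μM, LPS 50 ng/mL added 30 min later, incubated 18 h. Nos2 and Il-1β mRNA measured by real-time RT-PCR. Mean ± SEM of four independent experiments, relative to untreated control.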

[6] = system: BV-2 cells exposed to LPS; experiment: iNOS and pro-IL-1β protein in LPS-stimulated microglia, western blot; format: cell-based, mouse; conditions: BV-2, 250 μM, LPS 50 ng/mL, 24 h
Summary of the method: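 BV-2 cells given test compound at 250 μM, LPS 50 ng/mL added 30 min later, for 24 h. iNOS and pro-IL-1β protein measured by western blot. Mean ± SEM of four independent experiments, relative to untreated control.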

[7] = system: BV-2 cells exposed to LPS; experiment: Nitric oxide production; format: cell-based, mouse; conditions: BV-2, 250 μM, LPS 50 ng/mL, 24 h
Summary of the method: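 BV-2 microglia given test compound at 250 μM, then LPS 50 ng/mL 30 min later, for 24 h. Nitrite measured in supernatants by Griess assay at 550 nm against a sodium nitrite standard curve. Mean ± SEM of four independent experiments, relative to untreated control.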

N2a-APPswe cells = experiment: Nrf2 silencing; format: cell-based, mouse
BV-2 cells = experiment: Nrf2 silencing; format: cell-based, mouse; conditions: BV-2, Iso + LPS
N2a-wt cells = experiment: Cell metabolism, Alamar Blue; format: cell-based, mouse; conditions: 24 h, Alamar Blue (Figure S1A)
Summary of the method: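 Cells exposed 24 h to test compound at 500, 250, 100, 50 or 5 μM, DMSO final up to 0.1% v/v. Resazurin 50 μM in PBS added 3 h before the end. Absorbance read at 570 nm with 620 nm reference. Highest nontoxic concentration chosen from metabolic capacity.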

APP/PS1 female mice [8] = experiment: Aβ40 and Aβ42 levels in brain and plasma of 6-month-old females; format: in vivo, mouse; conditions: 1 month
Summary of the method: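 WT and APP/PS1 females given PBS vehicle or test compound at 50 mg/kg (APP/PS1 only) intranasally, without anaesthesia, by micropipette for 1 month; groups of 5 per arm. Brain Aβ40 and Aβ42 quantified. Mean ± SEM of five to six animals.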

APP/PS1 female mice [9] = experiment: Demographic and metabolic parameters of 6-month-old females; format: in vivo, mouse; conditions: 6-month-old APP/PS1 females, 50 mg/kg, 1 month
Summary of the method: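 WT and APP/PS1 females given PBS vehicle or test compound at 50 mg/kg (APP/PS1 only) intranasally for 1 month. Recorded body weight, adipose tissue weight, fasting glucose and triglycerides. Mean ± SEM of five to six animals.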

WT and APP/PS1 male mice = experiment: Body weight and metabolic parameters of 11-month-old males; format: in vivo, mouse; conditions: 1 month
APP/PS1 male mice [10] = experiment: Y-maze test; format: in vivo, mouse; conditions: 100 mg/kg, 1 month
Summary of the method: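 Behavioural testing in 10-month-old APP/PS1 and WT littermate males, randomised n = 5 per group. Intranasal PBS or test compound at 100 mg/kg for 1 month. Distance travelled also recorded.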

APP/PS1 male mice [11] = experiment: Aβ40 and Aβ42 levels in cortex, hippocampus and plasma; format: in vivo, mouse; conditions: 11-month-old APP/PS1 males, 100 mg/kg, 1 month
Summary of the method: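 APP/PS1 and WT littermate males aged 10 months, randomised to groups of n = 5. PBS vehicle or test compound at 100 mg/kg given intranasally for 1 month. At 11 months, Aβ40 and Aβ42 measured in cortex, hippocampus and plasma; plasma Aβ42/Aβ40 ratio derived. Mean ± SEM of five animals.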

[12] = source not given; cited from earlier work
[13] = 6-month-old APP/PS1 females + Iso 50 mg/kg
[14] = 6-month-old APP/PS1 females, 50 mg/kg, vs untreated
[15] = APP/PS1 males, not statistically significant

Compound: CC=Cc1ccc(O)c(OC)c1 [Iso, 2‐methoxy‐4‐(prop‐1‐en‐1‐yl) phenol]
- Aβ42 peptide levels [1]: no effect was observed
- Aβ40 levels ([1]; vs untreated cells): significantly decreased
- Nrf2 nuclear levels (Nrf2 in N2a-APPswe cells [2]): significantly increased
- Nrf2 activation (ELISA kit) (Nrf2 in N2a-APPswe cells [3]): increased Nrf2 activation
- HMOX1 protein levels [4]: significant increase
- LPS-induced Il-1β gene expression [5]: reduced
- LPS-induced Nos2 gene expression [5]: reduced
- LPS-induced iNOS protein levels [6]: reduced
- LPS-induced pro-IL-1β protein levels [6]: reduced
- LPS-triggered nitrite production [7]: significantly decreased
- Aβ40 peptide levels (N2a-APPswe cells; not transfected N2a-APPswe, silencing experiment set, 24 h): significantly decreased
- Aβ40 levels in Nrf2-silenced cells (N2a-APPswe cells; siNrf2 + Iso, N2a-APPswe, 36 h after transfection): further decreased
- Iso-induced NO decrease in siGAPDH- or siNeg-transfected cells (BV-2 cells): not affected
- Iso-induced NO decrease in siNrf2-transfected cells (BV-2 cells): reversed
- highest nontoxic concentration tested (N2a-wt cells): 250 µM
- plasma Aβ40 levels (APP/PS1 female mice [8]; [13]): 72.29 ± 7.271 picograms per milliliter
- plasma Aβ42 levels (APP/PS1 female mice [8]; [13]): 83.88 ± 9.498 picograms per milliliter
- brain Aβ40 levels (APP/PS1 female mice [8]; [14]): decreased
- brain Aβ42 levels (APP/PS1 female mice [8]; [14]): decreased
- adipose tissue weight (APP/PS1 female mice [9]): did not reduce
- triglycerides (WT and APP/PS1 male mice; 11-month-old APP/PS1 males, 100 mg/kg): reduction
- adipose tissue weight (WT and APP/PS1 male mice; 11-month-old WT and APP/PS1 males, 100 mg/kg): trend toward a decrease
- decrease in body weight (WT and APP/PS1 male mice; 11-month-old males, intranasal 100 mg/kg): < 15%
- Y-maze entries in the novel arm (APP/PS1 male mice [10]; [15]): reversed this trend
- Y-maze time spent in the novel arm (APP/PS1 male mice [10]; [15]): reversed this trend
- Y-maze distance traveled (APP/PS1 male mice [10]; males): not affected
- cortex Aβ40 levels (APP/PS1 male mice [11]): no alterations observed
- cortex Aβ42 levels (APP/PS1 male mice [11]): no alterations observed
- hippocampus Aβ40 levels (APP/PS1 male mice [11]): no alterations observed
- hippocampus Aβ42 levels (APP/PS1 male mice [11]): no alterations observed
- plasma Aβ40 levels (APP/PS1 male mice [11]): decreased
- plasma Aβ42 levels (APP/PS1 male mice [11]): decreased
- plasma Aβ42/Aβ40 ratio (APP/PS1 male mice [11]; not significant): partial increase
- octanol-water partition coefficient (logP) [12]: 3.04
